# From ChEMBL document CHEMBL1153722, “Design, synthesis, and characterization of peptide-based rab geranylgeranyl transferase inhibitors” (J Med Chem, 2009)
# Peptide text beside a SMILES is read from it. * marks the point of attachment. Hydrocinnamoyl = O=C(CCc1ccccc1)*; Undecanoyl = CCCCCCCCCCC(=O)*; Nicotinoyl = O=C(c1cccnc1)*; NHOH = ON*
# Organism: Rattus norvegicus
# Assay: Inhibition of rat recombinant Rab geranylgeranyltransferase at 100 uM in presence of canine Rab7 and rat REP1 NBD-FPP based continuous fluorimetric assay
# Summary of the method: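 Continuous fluorometric assay in 96/384-well format: 3 μM Rab7, 3 μM REP1, 9 μM NBD-FPP and 400 nM RabGGTase, with or without inhibitor. […] IC50 was calculated from three independent measurements.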
row,SMILES,inhibition [%]
1,O=C(CNC(=O)c1csc(-c2ccccc2)n1)N[C@@H](Cc1ccccc1)C(=O)N[C@@H](Cc1c[nH]cn1)C(=O)O,70
2,CCC/C=C\c1ccccc1/C=C/C(=O)N[C@H](Cc1ccc(O)cc1)C(=O)N(C)[C@@H](Cc1ccc(OC)cc1)C(=O)N(C)[C@@H](Cc1ccccc1)C(=O)OCc1cnc(C)s1,97
3,CC(C)C[C@H](NC(=O)[C@H](COC(C)(C)C)NC(=O)[C@H](Cc1ccccc1)NC(=O)/C=C/c1ccc(F)cc1)C(=O)Nc1nccs1,112
4,O=C(CNC(=O)[C@H](Cc1c[nH]cn1)NC(=O)c1coc(-c2ccccc2)n1)N[C@@H](Cc1c[nH]c2ccccc12)C(=O)O,69
5,C[C@@H](O)[C@H](NC(=O)/C=C/c1ccccc1)C(=O)N[C@@H](Cc1ccccc1)C(=O)N[C@@H](CCC(N)=O)C(=O)OCCCl,81
6,O=C(N[C@@H](CO)C(=O)N[C@@H](Cc1ccccc1)C(=O)N[C@@H](CO)C(=O)OCCCl)C(Br)C(Br)c1ccc(F)cc1 (stereo not given in full),98
7,O=C(CNC(=O)c1coc(-c2ccccc2)n1)N[C@@H](Cc1cn(C(c2ccccc2)(c2ccccc2)c2ccccc2)cn1)C(=O)N[C@@H](Cc1cn(C(c2ccccc2)(c2ccccc2)c2ccccc2)cn1)C(=O)O,91
8,CC(C)C[C@H](NC(=O)[C@H](CO)NC(=O)[C@H](Cc1ccccc1)NC(=O)CCc1ccccc1)C(=O)O,80
9,COc1ccc(C[C@@H](C(=O)N(C)[C@@H](Cc2ccccc2)C(=O)N2CCC(C(N)=O)CC2)N(C)C(=O)[C@@H](Cc2ccc(O)cc2)NC(=O)OCc2ccc([N+](=O)[O-])cc2)cc1,75
10,C[C@H](NC(=O)[C@@H](NC(=O)c1ccc(-c2ccccc2)cc1)[C@@H](C)O)C(=O)N[C@@H](CCC(=O)O)C(N)=O,82
11,CC[C@H](C)[C@H](NC(=O)CCc1ccc(F)cc1)C(=O)N[C@@H](C)C(=O)N[C@@H](CCC(N)=O)C(=O)Nc1cccc(Br)n1,92
12,CON(C)C(=O)[C@H](CCC(N)=O)NC(=O)[C@H](Cc1ccccc1)NC(=O)[C@@H](NC(=O)/C=C/c1ccccc1)[C@@H](C)O,80
13,NCCCC[C@H](NC(=O)c1coc(-c2ccccc2)n1)C(=O)NCC(=O)N[C@@H](Cc1ccc(O)cc1)C(=O)O,100
14,COC(=O)[C@H](Cc1ccccc1)NC(=O)CNC(=O)[C@@H]1CCCN1C(=O)/C=C/c1ccccc1,89
15,O=C(N[C@@H](CO)C(=O)N[C@@H](Cc1ccccc1)C(=O)N[C@@H](CO)C(=O)O)C(Br)C(Br)c1ccc(F)cc1 (stereo not given in full),92
16,CC[C@H](C)[C@H](NC(=O)[C@H](Cc1ccccc1)NC(=O)c1cccnc1)C(=O)N[C@@H](CCCNC(=N)N)C(N)=O (Nicotinoyl-Phe-Ile-Arg-NH2),79
17,O=C(/C=C/c1ccccc1)N[C@@H](Cc1ccccc1)C(=O)N[C@@H](Cc1ccccc1)C(=O)N[C@@H](Cc1ccc(O)cc1)C(=O)NC1CCCCC1,71
18,O=C(CNC(=O)c1coc(-c2ccccc2)n1)NCC(=O)N[C@@H](Cc1c[nH]cn1)C(=O)Nc1ccc(F)cc1F,112
19,C[C@@H](O)[C@H](NC(=O)/C=C/c1ccccc1)C(=O)N[C@@H](Cc1ccccc1)C(=O)N[C@@H](CCC(N)=O)C(=O)NCCO,118

row,SMILES,inhibition [%]
1,C=CCCCOC(=O)[C@H](CCC(N)=O)NC(=O)[C@H](Cc1ccccc1)NC(=O)[C@H](C)NC(=O)CCc1ccccc1,75
2,CC[C@H](C)[C@H](NC(=O)c1ccc(-c2ccccc2)cc1)C(=O)N[C@@H](C(=O)N[C@@H](CCC(N)=O)C(=O)N(C)OC)C(C)C,109
3,CC(C)C[C@H](NC(=O)[C@H](COC(C)(C)C)NC(=O)[C@H](Cc1ccccc1)NC(=O)/C=C/c1ccc(F)cc1)C(N)=O,83
4,CC(C)C[C@H](NC(=O)/C=C/c1ccccc1)C(=O)N[C@@H](Cc1ccccc1)C(=O)N[C@@H](Cc1ccccc1)C(=O)Nc1ccc(F)cc1F,93
5,O=C(CNC(=O)[C@@H]1CCCN1C(=O)c1coc(-c2ccccc2)n1)N[C@@H](Cc1ccccc1)C(=O)Nc1ccc(F)cc1F,89
6,CCC(C)OC(=O)[C@H](CCC(N)=O)NC(=O)[C@H](Cc1ccccc1)NC(=O)[C@@H](C)NC(=O)CCc1ccccc1 (stereo not given in full),83
7,COC(=O)CNC(=O)[C@H](CO)NC(=O)[C@H](Cc1ccccc1)NC(=O)C1COC(c2ccccc2)=N1 (stereo not given in full),114
8,CC[C@H](C)[C@H](NC(=O)c1ccc(-c2ccccc2)cc1)C(=O)N[C@@H](C(=O)N[C@@H](CCC(N)=O)C(=O)NNC(=O)OC)C(C)C,99
9,O=C(CCc1ccccc1)N[C@@H](CO)C(=O)N[C@@H](Cc1ccccc1)C(=O)N[C@@H](CO)C(=O)Nc1ccc(F)cc1F,96
10,CC(=O)Nc1cc(C(=O)N2CCC[C@H]2C(=O)N[C@@H](C(=O)N[C@@H](CCC(=O)O)C(N)=O)C(C)C)ccc1[N+](=O)[O-],111
11,C[C@H](NC(=O)c1coc(-c2ccccc2)n1)C(=O)NCC(=O)N[C@@H](Cc1c[nH]cn1)C(=O)Nc1ccc(F)cc1F,76
12,C[C@H](NC(=O)c1coc(-c2ccccc2)n1)C(=O)NCC(=O)N[C@@H](Cc1ccc(O)cc1)C(=O)Nc1ccc(F)cc1F,83
13,NC(=O)CC[C@H](NC(=O)[C@H](Cc1ccccc1)NC(=O)CNC(=O)CCc1ccccc1)C(=O)NNc1ccccc1,75
14,NC(=O)CC[C@H](NC(=O)[C@H](Cc1ccccc1)NC(=O)CNC(=O)CCc1ccccc1)C(=O)NC1CCCCC1,50
15,CCC(C)OC(=O)[C@H](CCC(N)=O)NC(=O)[C@H](Cc1ccccc1)NC(=O)[C@@H](NC(=O)/C=C/c1ccccc1)[C@@H](C)O (stereo not given in full),87
16,NC(=O)[C@H](Cc1ccc(O)cc1)NC(=O)CCNC(=O)[C@H](Cc1c[nH]cn1)NC(=O)OCc1ccccc1,89
17,CC[C@H](C)[C@H](NC(=O)[C@H](Cc1ccccc1)NC(=O)c1cccnc1)C(=O)N[C@@H](CCCNC(=N)N)C(=O)OC (Nicotinoyl-Phe-Ile-Arg-OMe),105
18,NC(=O)CC[C@H](NC(=O)[C@H](Cc1ccccc1)NC(=O)[C@H](CO)NC(=O)CCc1ccccc1)C(=O)O (Hydrocinnamoyl-Ser-Phe-Gln-OH),102

# Continued, values first:
row,inhibition [%],SMILES
1,64,CCCCCCCCCCC(=O)N[C@@H](Cc1ccc(O)cc1)C(=O)N[C@@H](Cc1c[nH]cn1)C(=O)N[C@@H](Cc1c[nH]cn1)C(=O)Nc1ccccn1
2,17,CCCCCc1ccc(/C=C/C(=O)N[C@H](Cc2cnc[nH]2)C(=O)N[C@@H](Cc2ccc(O)cc2)C(=O)N[C@@H](Cc2ccccc2)C(=O)O)cc1
3,85,CCCCCCCCCCCCCCCC(=O)N[C@@H](Cc1ccc(O)cc1)C(=O)N[C@@H](Cc1ccc(O)cc1)C(=O)N[C@@H](Cc1ccc(O)cc1)C(=O)NCCCn1ccnc1
4,61,O=C(N[C@@H](Cc1cnc[nH]1)C(=O)N[C@@H](Cc1ccccc1)C(=O)N[C@@H](Cc1ccc(O)cc1)C(=O)O)OCc1ccc([N+](=O)[O-])cc1
5,102,CCCCCCCCCCCOc1ccc(C(=O)N[C@@H](Cc2ccc(O)cc2)C(=O)N[C@@H](Cc2ccc(O)cc2)C(=O)N[C@@H](Cc2c[nH]cn2)C(=O)O)cc1
6,77,CCCCCCCCCCC(=O)N[C@@H](Cc1c[nH]cn1)C(=O)N[C@@H](Cc1c[nH]cn1)C(=O)N[C@@H](CO)C(=O)OC (Undecanoyl-His-His-Ser-OMe)
7,59,CCCCCCCCCCC(=O)N[C@@H](Cc1ccc(O)cc1)C(=O)N[C@@H](Cc1c[nH]cn1)C(=O)N[C@@H](Cc1c[nH]cn1)C(=O)NCCCn1ccnc1
8,97,O=C(CNC(=O)[C@H](Cc1ccc(O)cc1)NC(=O)c1ccc(F)cc1)N[C@@H](Cc1ccc(O)cc1)C(=O)Nc1ccccc1
9,90,O=C(CNC(=O)[C@H](Cc1ccc(O)cc1)NC(=O)c1ccc(F)cc1)N[C@@H](Cc1ccc(O)cc1)C(=O)O
10,42,CCCCCCCCCCCC(=O)N[C@@H](Cc1ccc(O)cc1)C(=O)N[C@@H](Cc1c[nH]cn1)C(=O)N[C@@H](Cc1ccc(O)cc1)C(=O)Nc1ccccc1N
11,83,CCCCCCCCCCC(=O)N[C@@H](Cc1ccc(O)cc1)C(=O)N[C@@H](Cc1c[nH]cn1)C(=O)N[C@@H](Cc1ccc(O)cc1)C(N)=O (Undecanoyl-Tyr-His-Tyr-NH2)
12,89,O=C(CCc1ccc(F)cc1)N[C@@H](Cc1ccc(O)cc1)C(=O)NCC(=O)N[C@@H](Cc1ccc(O)cc1)C(=O)NCc1ccc(F)cc1F
13,71,O=C(N[C@@H](Cc1ccc(O)cc1)C(=O)N[C@@H](Cc1ccc(O)cc1)C(=O)N[C@@H](Cc1ccc(O)cc1)C(=O)OCCCl)c1ccc(F)cc1F
14,40,CCCCCCCCCCCOc1ccc(C(=O)N[C@@H](Cc2ccc(O)cc2)C(=O)N[C@@H](Cc2ccc(O)cc2)C(=O)N[C@@H](Cc2ccc(O)cc2)C(=O)OCCN)cc1
15,42,O=C(N[C@H](Cc1ccc(O)cc1)C(=O)N[C@@H](Cc1ccc(O)cc1)C(=O)N[C@@H](Cc1ccc(O)cc1)C(=O)O)OCc1ccccc1
16,89,CCCCCCCCCCCCCCCCNC(=O)[C@H](Cc1ccc(O)cc1)NC(=O)CNC(=O)[C@H](Cc1ccc(O)cc1)NC(=O)c1ccc(F)cc1
17,80,Nc1ccccc1NC(=O)[C@H](Cc1ccc(O)cc1)NC(=O)CCNC(=O)[C@H](Cc1c[nH]cn1)NC(=O)OCc1ccccc1
18,101,CCCCCCCCCCCOc1ccc(C(=O)N[C@@H](Cc2c[nH]cn2)C(=O)N[C@@H](Cc2c[nH]cn2)C(=O)N[C@@H](Cc2c[nH]cn2)C(=O)OCCN)cc1
19,124,CCCCCCCCCCCC(=O)N[C@@H](Cc1c[nH]cn1)C(=O)N[C@@H](Cc1c[nH]cn1)C(=O)N[C@@H](Cc1ccc(O)cc1)C(=O)NCCCn1ccnc1
20,84,CCCCCCCCCCC(=O)N[C@@H](Cc1ccc(O)cc1)C(=O)N[C@@H](Cc1c[nH]cn1)C(=O)N[C@@H](Cc1c[nH]cn1)C(=O)NO (Undecanoyl-Tyr-His-His-{NHOH})
21,46,CN(C(=O)[C@@H](Cc1ccc(O)cc1)NC(=O)OCc1ccccc1)[C@@H](Cc1ccccc1)C(=O)N[C@@H](Cc1ccc(O)cc1)C(=O)O
22,99,O=C(CCc1ccc(F)cc1)N[C@@H](Cc1ccc(O)cc1)C(=O)NCC(=O)N[C@@H](Cc1ccc(O)cc1)C(=O)Nc1ccccc1
23,70,CCCCCCCCCCC(=O)N[C@@H](Cc1c[nH]cn1)C(=O)N[C@@H](Cc1ccccc1)C(=O)N[C@@H](Cc1ccc(O)cc1)C(=O)O (Undecanoyl-His-Phe-Tyr-OH)
